The structures appear in SMILES notation.

For assay [1], the species on record is Oryctolagus cuniculus. The assay is described as follows: Inhibition of the [Ca2+]-ATPase by coincubation of the enzyme with the Thapsigargin (activity=53.3) along with the compound at 100 nM concentration. Details: scale not given: the % may be the effect or the level left.
For assay [2], the species on record is Oryctolagus cuniculus. The assay is described as follows: Inhibition of the [Ca2+]-ATPase by coincubation of the enzyme with the Thapsigargin (activity=53.3) along with the compound at 1 nM concentration. Details: scale not given: the % may be the effect or the level left.
For assay [3], the species on record is Oryctolagus cuniculus. Kind of assay: Inhibition of the [Ca2+]-ATPase by coincubation of the enzyme with the Thapsigargin (activity=53.3) along with the compound at 20 nM concentration. Also on record: scale not given: the % may be the effect or the level left.
For assay [4], the species on record is Oryctolagus cuniculus. Kind of assay: Inhibition of the [Ca2+]-ATPase by the compound (100 nM) was determined by the decrease in rate of formation of inorganic phosphate compared to control. Details: scale not given: the % may be the effect or the level left. Put shortly:
(§1)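 Leaky SR vesicles (5 μg/mL protein) from New Zealand white rabbit hind-leg muscle in pH 7.0 buffer: KCl 120 mM, MOPS 25 mM, EGTA 0.5 mM, CaCl2 0.44 mM, MgCl2 2 mM, A23187 1 μM. Compound added in DMSO (<1%), 5 min preincubation at 30 °C, then ATP 1 mM final. Pi read by malachite green at ≥8 time points; rate from slope.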

Assay [5] is filed under the species Oryctolagus cuniculus. The assay is described as follows: Inhibition of the [Ca2+]-ATPase by the compound (1 nM) was determined by the decrease in rate of formation of inorganic phosphate compared to control. Details: scale not given: the % may be the effect or the level left. The essentials: as §1
The species named for assay [6] is Oryctolagus cuniculus. Kind of assay: Inhibition of the [Ca2+]-ATPase by the compound (20 nM) was determined by the decrease in rate of formation of inorganic phosphate compared to control. Also on record: scale not given: the % may be the effect or the level left. Put shortly: as §1
Assay [7] can be described thus: Activity against [Ca2+]-ATPase in rabbit white skeletal muscle sarcoplasmic reticulum vesicles.
For assay [8], the species on record is Oryctolagus cuniculus. Kind of assay: Inhibition of the [Ca2+]-ATPase by coincubation of the enzyme with the Thapsigargin (activity=56.7) along with the compound at 1000 nM concentration. Also on record: scale not given: the % may be the effect or the level left.
The species entered for assay [9] is Oryctolagus cuniculus. Kind of assay: Inhibition of the [Ca2+]-ATPase by coincubation of the enzyme with the Thapsigargin (activity=56.7) along with the compound at 50000 nM concentration. Details: scale not given: the % may be the effect or the level left.
The species named for assay [10] is Oryctolagus cuniculus. The assay is described as follows: Inhibition of the [Ca2+]-ATPase by the compound (10000 nM) was determined by the decrease in rate of formation of inorganic phosphate compared to control. Also on record: scale not given: the % may be the effect or the level left. The essentials:
as §1

For assay [11], the species on record is Oryctolagus cuniculus. The assay is described as follows: Inhibition of the [Ca2+]-ATPase by the compound (1000 nM) was determined by the decrease in rate of formation of inorganic phosphate compared to control. Also on record: scale not given: the % may be the effect or the level left. The essentials: as §1
For assay [12], the species on record is Oryctolagus cuniculus. Kind of assay: Inhibition of the [Ca2+]-ATPase by the compound (50000 nM) was determined by the decrease in rate of formation of inorganic phosphate compared to control. Also on record: scale not given: the % may be the effect or the level left. Put shortly:
as §1

Assay [13] can be described thus: Activity against [Ca2+]-ATPase in rabbit white muscle sarcoplasmic reticulum vesicles.
For assay [14], the species on record is Oryctolagus cuniculus. The assay is described as follows: Inhibition of the [Ca2+]-ATPase by coincubation of the enzyme with the Thapsigargin (activity=56.7) along with the compound at 10000 nM concentration. Details: scale not given: the % may be the effect or the level left.
Assay [15] is filed under the species Oryctolagus cuniculus. The assay is described as follows: Inhibition of the [Ca2+]-ATPase by the compound (30 nM) was determined by the decrease in rate of formation of inorganic phosphate compared to control. Details: scale not given: the % may be the effect or the level left. The essentials:
as §1

The species entered for assay [16] is Oryctolagus cuniculus. Kind of assay: Inhibition of the [Ca2+]-ATPase by coincubation of the enzyme with the Thapsigargin (activity=49.4) along with the compound at 1 nM concentration. Also on record: scale not given: the % may be the effect or the level left.
The species entered for assay [17] is Oryctolagus cuniculus. The assay is described as follows: Inhibition of the [Ca2+]-ATPase by the compound (200 nM) was determined by the decrease in rate of formation of inorganic phosphate compared to control. Details: scale not given: the % may be the effect or the level left. The essentials:
as §1

For assay [18], the species on record is Oryctolagus cuniculus. Kind of assay: Inhibition of the [Ca2+]-ATPase by coincubation of the enzyme with the Thapsigargin (activity=49.4) along with the compound at 200 nM concentration. Also on record: scale not given: the % may be the effect or the level left.
Assay [19] is filed under the species Oryctolagus cuniculus. Kind of assay: Inhibition of the [Ca2+]-ATPase by coincubation of the enzyme with the Thapsigargin (activity=49.4) along with the compound at 30 nM concentration. Also on record: scale not given: the % may be the effect or the level left.
Assay [20] is filed under the species Oryctolagus cuniculus. Kind of assay: Inhibition of the [Ca2+]-ATPase by coincubation of the enzyme with the Thapsigargin (activity=53.9) along with the compound at 100 nM concentration. Also on record: scale not given: the % may be the effect or the level left.
The species named for assay [21] is Oryctolagus cuniculus. Kind of assay: Inhibition of the [Ca2+]-ATPase by coincubation of the enzyme with the Thapsigargin (activity=53.9) along with the compound at 20 nM concentration. Details: scale not given: the % may be the effect or the level left.
Assay [22] is filed under the species Oryctolagus cuniculus. The assay is described as follows: Inhibition of the [Ca2+] - ATPase by coincubation of the enzyme with the Thapsigargin (activity=53.9) along with the compound at 1 nM concentration. Also on record: scale not given: the % may be the effect or the level left.
The species entered for assay [23] is Oryctolagus cuniculus. The assay is described as follows: Inhibition of the [Ca2+]-ATPase by coincubation of the enzyme with the Thapsigargin (activity=56.5) along with the compound at 5000 nM concentration. Also on record: scale not given: the % may be the effect or the level left.
For assay [24], the species on record is Oryctolagus cuniculus. Kind of assay: Inhibition of the [Ca2+]-ATPase by coincubation of the enzyme with the Thapsigargin (activity=56.5) along with the compound at 500 nM concentration. Details: scale not given: the % may be the effect or the level left.
Assay [25] is filed under the species Oryctolagus cuniculus. The assay is described as follows: Inhibition of the [Ca2+]-ATPase by the compound (5000 nM) was determined by the decrease in rate of formation of inorganic phosphate compared to control. Details: scale not given: the % may be the effect or the level left. Put shortly: as §1
Assay [26] is filed under the species Oryctolagus cuniculus. Kind of assay: Inhibition of the [Ca2+]-ATPase by the compound (500 nM) was determined by the decrease in rate of formation of inorganic phosphate compared to control. Also on record: scale not given: the % may be the effect or the level left. The essentials: as §1
The species entered for assay [27] is Oryctolagus cuniculus. Kind of assay: Inhibition of the [Ca2+]-ATPase by coincubation of the enzyme with the Thapsigargin (activity=56.5) along with the compound at 100 nM concentration. Details: scale not given: the % may be the effect or the level left.

Take `C/C=C(/C)C(=O)O[C@H]1C(C)=C2[C@H]([C@@H]1OC(=O)CCCCC)[C@@](C)(OC(C)=O)C[C@H](OC(=O)CCC)[C@@]1(O)[C@H]2O[C@H]2O[C@@H](OCC)O[C@]21C`: the Control in assay [1] was found to be 36.8%; in assay [2], 52.5%; in assay [3] it was 41.6%; in assay [4], 78.6%; in assay [5] it was 101%; in assay [6], 98.4%. The molecule also came in with an IC50 in assay [7] of 388 nM.
For the molecule `C/C=C(/C)C(=O)O[C@H]1C(C)=C2[C@H]([C@@H]1O)[C@@](C)(O)C[C@H](OC(=O)CCC)[C@@]1(O)[C@H]2O[C@H]2OC(C)(C)O[C@]21C`, the Control in assay [8] was 53.8%; in [9], 25.1%; in assay [10] it was 82.6%; in assay [11], 98.6%; in assay [12] it was 50.9%; in assay [14] it was 43.5%. For the same molecule, the IC50 in [13] was found to be 60.6 µM.
On to `C/C=C(/C)C(=O)O[C@H]1C(C)=C2[C@H]([C@@H]1OC(=O)CCCCC)[C@@](C)(OC(C)=O)C[C@H](OC(=O)CCC)[C@@]1(O)[C@H]2O[C@H](OCC)[C@@]1(C)O`, for which half-maximal inhibition in [7] (IC50) was put at 11.2 nM.
`C/C=C(/C)C(=O)O[C@H]1C(C)=C2[C@H]([C@@H]1OC(=O)CCCCCCC)[C@@](C)(O)C[C@H](OC(=O)CCCCCCC)[C@@]1(O)[C@H]2OC(O)[C@@]1(C)O` (some centres not stated): the Control in assay [15] amounted to 68.9%; in assay [16], 51.1%; in assay [5], 98.4%; in [17], 21.9%; in [18], 16.2%; in [19] it was 34.6%. It took 120 nM to reach half-maximal inhibition in [7] (IC50).
`C/C=C(/C)C(=O)O[C@H]1C(C)=C2[C@H]([C@@H]1OC(=O)CCCCC)[C@@](C)(OC(C)=O)C[C@H](OC(=O)CCC)[C@@]1(O)[C@H]2O[C@H]2OC(C)(C)O[C@]21C`: the Control amounted to 34.7% in [20]; 49.3% in assay [21]; 66.6% in [4]; 100% in assay [5]; 81.2% in assay [6]; 55.7% in [22]. This molecule showed an IC50 in [7] of 157 nM.
Turning to `C/C=C(/C)C(=O)O[C@H]1C(C)=C2[C@H]([C@@H]1OC(=O)CCCCC)[C@@](C)(OC(C)=O)C[C@H](OC(=O)CCC)[C@@]1(O)[C@H]2O[C@@H](OC(C)=O)[C@@]1(C)O`, the IC50 in assay [7] turned out to be 18.4 nM.
Same read-out and setting: under `C/C=C(/C)C(=O)O[C@H]1C(C)=C2[C@H]([C@@H]1OC(=O)CCCCCCC)[C@@](C)(OC(C)=O)C[C@H](OC(=O)CCC)[C@@]1(O)[C@H]2OC(=O)[C@@]1(C)O` [THAPSIGARGIN] stands 9.6 nM; under `C/C=C(/C)C(=O)O[C@H]1C(C)=C2[C@H]([C@@H]1OC(=O)CCCCC)[C@@](C)(OC(C)=O)C[C@H](OC(=O)CCC)[C@@]1(O)[C@H]2O[C@H]2O[C@H](OCC)O[C@]21C`, 24.1 nM.
With `C/C=C(/C)C(=O)O[C@H]1C(C)=C2[C@H]([C@@H]1OC(=O)CCCCC)[C@@](C)(O)C[C@H](OC(=O)CCC)[C@@]1(O)[C@H]2O[C@H]2OC(C)(C)O[C@]21C`, the Control in assay [23] came to 24%; in [24], 49%; in assay [4] it was 97%; in [25] it was 53.7%; in assay [26] it was 87%; in [27] it was 52.3%. In [13], this molecule showed an IC50 of 5.59 µM.
Consider `C/C=C(/C)C(=O)O[C@H]1C(C)=C2[C@H]([C@@H]1OC(=O)CCCCC)[C@@](C)(OC(C)=O)C[C@H](OC(=O)CCC)[C@@]1(O)[C@H]2O[C@@H](O)[C@@]1(C)O.C/C=C(/C)C(=O)O[C@H]1C(C)=C2[C@H]([C@@H]1OC(=O)CCCCC)[C@@](C)(OC(C)=O)C[C@H](OC(=O)CCC)[C@@]1(O)[C@H]2O[C@H](O)[C@@]1(C)O`, for which the 50% inhibitory concentration (IC50) in [7] came to 15.6 nM.
Still for that read-out and setting: under `C/C=C(/C)C(=O)O[C@H]1C(C)=C2[C@H]([C@@H]1OC(=O)CCCCC)[C@@](C)(OC(C)=O)C[C@H](OC(=O)CCC)[C@@]1(O)[C@H]2O[C@H]2O[C@]21C` stands 51.7 nM.
On the same count and under the same terms, under `C/C=C(/C)C(=O)O[C@H]1C(C)=C2[C@H]([C@@H]1OC(=O)CCCCC)[C@@](C)(OC(C)=O)C[C@H](OC(=O)CCC)[C@@]1(O)[C@H]2OC(=O)[C@@]1(C)O` stands 9.8 nM.

The values above are taken from ChEMBL document CHEMBL1128581, “Structure-activity relationships of analogues of thapsigargin modified at O-11 and O-12” (J Med Chem, 1995).
